Source: PubChem BioAssay (The Scripps Research Institute Molecular Screening Center)
TAAR1 agonist: agonists of human TAAR1; CHO RD-HGA16 TAAR1, Fluo-8 calcium fluorescence; vehicle wells 0%, saturating PEA agonist 100%; activation, % at 3 µM; hit rate 0.99% among 360,000;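 active means activation above the mean activation of all test compounds in the run plus 3 SD, cut at about 38% in these data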
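System: CHO-derived RD-HGA16 cells with stable Gα16 and human TAAR1. Times: 17-24 h plating, Fluo-8 75 min 37 °C, 30 min RT. Measured by: calcium-sensitive Fluo-8 signal, excitation 470-495, emission 515-575 nm. Read-out basis: % activation relative to PEA EC100 response. Control set: DMSO and PEA EC100. Repeats: no replicates (n 1).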
TAAR1 antag: antagonists of human TAAR1 | inhibition, % at 3 µM | CHO RD-HGA16 TAAR1, Fluo-8 calcium fluorescence, antagonist | Q96RJ0 | hit rate 1.5% among 360,000 | AID 624466;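 active means inhibition above a per-plate cutoff, the mean inhibition of test compounds on that plate plus 3 SD, cut at about 49% in these data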;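 further: 0% = DMSO plus EC80 beta-PEA response and 100% = DMSO alone without agonist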
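Material: RD-HGA16 CHO cells with stable hTAAR1 and Gα16; Dosing: single nominal final test compound concentration of 3 µM; Schedule: seeding 17-24 h prior, 75-min 37 °C, 30-min RT dye loading; Detection: kinetic Fluo-8 calcium fluorescence measurement; Measure: % inhibition from peak post-agonist over basal fluorescence ratio; Benchmarks: vehicle and agonist controls.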
OX1R antag-1: antagonists of human orexin 1 receptor | inhibition, % at 5 µM | AID 434989 | O43613 | hit rate 0.43% among 330,000 | CHO/OX1R cells, Fluo-8 calcium fluorescence, orexin A;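 active means inhibition above its plate's threshold, mean inhibition of all tested compounds on the plate plus 3 SD, cut at about 37% in these data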;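 further: 0% = orexin A challenge wells and 100% = SB-334867-A antagonist wells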
CHO parental Ca: signal in parental CHO cells, OX1R antagonist counter-screen; inhibition, % at 5.6 µM; hit rate 0.63% among 330,000; AID 463079; parental CHO-K1, ATP-induced calcium, Fluo-8 fluorescence;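 active means inhibition above that plate's mean sample inhibition plus 3 SD, cut at about 26% in these data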;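 further: 0% = ATP-challenged DMSO wells and 100% = DMSO wells without ATP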
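Assay system: untransfected parental CHO cell line. Also added: ATP agonist challenge. Dosing: one dose, 5.6 µM nominal. Measured by: Fluo-8 fluorescence. Read-out: % inhibition. Benchmarks: ATP wells versus no-ATP DMSO wells. Repeats: no replicates.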
OX1R antag-2: antagonists of human orexin 1 receptor (OX1R) | OX1R-expressing cells, FRET antagonist read-out | inhibition, % at 6.6 µM | hit rate 1.8% among 330,000 | AID 485270; in the data active means inhibition mostly above about 38%, no sharp cut-off; inactive means mostly below about 40%;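 further: 0% = agonist challenge alone and 100% = reference antagonist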
GalR3 antag: antagonists of human GalR3. O60755. HEK293 GalR3-CNG cAMP membrane potential fluorescence; galR3 body fused to GalR1 C-terminus. inhibition, % at 3 µM. hit rate 0.44% among 360,000. AID 651719;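 active means inhibition above the screen-wide average plus 3 SD, cut at about 13% in these data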;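 further: forskolin and galanin both at EC90 stimulate the cells; cAMP rise reported by CNG channel membrane potential dye signal; 0% = forskolin plus galanin with DMSO and 100% = forskolin alone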
Target sequence (O60755 1-299 limits assumed): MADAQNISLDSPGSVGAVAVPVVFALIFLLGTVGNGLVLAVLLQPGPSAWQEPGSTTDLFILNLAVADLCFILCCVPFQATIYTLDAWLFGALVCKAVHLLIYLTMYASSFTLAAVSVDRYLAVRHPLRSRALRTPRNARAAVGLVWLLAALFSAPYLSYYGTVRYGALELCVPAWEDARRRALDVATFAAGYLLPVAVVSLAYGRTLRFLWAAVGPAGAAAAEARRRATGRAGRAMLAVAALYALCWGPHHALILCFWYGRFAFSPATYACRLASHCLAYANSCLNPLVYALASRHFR
Active calls of the source: *; . = no result given. This is a sample that favours compounds with a hit; in the whole collection about 4.2% have one here.

SMILES | TAAR1 agonist | TAAR1 antag | OX1R antag-1 | CHO parental Ca | OX1R antag-2 | GalR3 antag
Cc1c(C(=O)NCc2ccc(F)cc2)sc(=O)n1Cc1ccc(C(=O)c2ccccc2)cc1 | 1 | 54* | . | . | . | -1
Nc1ncccc1C(=O)OCC(=O)NC1CCCCCC1 | 2 | 7 | 2 | -11 | 1 | -8
CC(C)C(NC(=O)c1ccc(S(=O)(=O)N2CCOCC2)cc1)c1nc2ccccc2[nH]1 (stereo unspecified) | 16 | -1 | -28 | -5 | 10 | -5
O=C(c1cccc(S(=O)(=O)N2CCCC2)c1)c1nnc(-c2ccncc2)o1 | 0 | -9 | -9 | -2 | 43* | 0
COC(=O)c1ccc(NC(=O)CN2C(=O)CCC2=O)cc1 | 8 | -6 | -1 | -12 | 14 | -5
NS(=O)(=O)c1ccc(NC(=S)NCC2CCCO2)cc1 (stereo unspecified) | 0 | 6 | -3 | -6 | 13 | -3
CCCCN1CC(COCc2ccccc2)Oc2cccc(N3CCCCC3)c2S1(=O)=O (stereo unspecified) | -1 | -35 | . | . | . | -4
CC(O)(CS(=O)(=O)Cc1cccc(C(F)(F)F)c1)C(=O)Nc1cccc(C(F)(F)F)c1 (stereo unspecified) | 16 | 5 | -10 | -20 | -1 | -7
CCCc1c(-c2cccc(Cl)c2)ncn1CCc1ccccc1OC | 19 | 53* | . | . | . | -9
Cc1cnc2ncc3sccc3c2c1 | 0 | -3 | 6 | 2 | -1 | -1
CCOc1cc(CN2CCN(S(=O)(=O)Cc3ccccc3)CC2)ccc1OC | 1 | -8 | -30 | -10 | 24 | -4
COc1cc2[nH]c(Cl)c([N+](=O)[O-])c2cc1OC | 10 | -10 | 0 | 4 | 73* | -4
O=C(Nc1ccc(N2CCCC(O)C2)cc1)c1snc2c(=O)[nH]cnc12 (stereo unspecified) | 4 | -6 | -5 | 0 | 40* | -2
COc1ccc2cc(C3CC=C(CO)CN3S(=O)(=O)c3ccccc3[N+](=O)[O-])n(C(=O)OC(C)(C)C)c2c1 (stereo unspecified) | 3 | 50* | . | . | . | -1
COc1ccc(-c2sc3ccccc3c2-c2ccc(OCCN(C)C)cc2)cc1 | 11 | 47 | 70* | 50* | 2 | -11
O=C(NCc1cccnc1)/C(=C/c1ccc([N+](=O)[O-])cc1)NC(=O)c1ccccc1 | 1 | 2 | -4 | 4 | 19 | -3
CC(=O)Nc1ccc(S(=O)(=O)N(C)CC(=O)Nc2ccc(Br)cc2F)cc1 | 5 | 10 | -18 | 67* | 20 | -3
CC1=NN(C(=O)Cc2ccccc2)C(O)(c2ccccc2)C1 (stereo unspecified) | 4 | -12 | -10 | -4 | 7 | 1
CS(=O)(=O)c1ccc(NCCc2ccccn2)c([N+](=O)[O-])c1 | -2 | 9 | -17 | -6 | 52* | -7
CN(Cc1ccc(OC(F)F)cc1)C(=O)/C=C/c1ccc(S(=O)(=O)N2CCOCC2)cc1 | 5 | -8 | -4 | -3 | 7 | -5
COc1cc(/C=N/Nc2nc3ccccc3[nH]2)ccc1O | 42* | 21 | -27 | -14 | 23 | 2
COc1ccc(-c2cc(-c3ccco3)[nH]c(=O)c2C#N)cc1OC | 6 | -36 | 4 | 2 | 73* | -5
O=C(NCCSc1c[nH]c2ccccc12)c1ccc(Br)o1 | 2 | -1 | -5 | -5 | 19 | .
CC1=CC(C)C(COC(=O)CN2CCCCC2)C(C)C1 (stereo unspecified) | 1 | -15 | -20 | -16 | 10 | -4
O=C(NCC1CCCO1)C(c1cccs1)N(Cc1cccs1)C(=O)Cn1nnc(-c2cccs2)n1 (stereo unspecified) | 14 | 49* | -8 | -25 | 51 | -3
O=C(Nc1ccc2c(c1)OCO2)c1cc(-c2ccc(O)cc2)on1 | 6 | -12 | -13 | 39* | 18 | -7
